Compounds with a hit are over-represented: about 3.1% of the library has one in this group of screens.
Myeloid diff 2: promotes myeloid progenitor differentiation. ER-HoxA9 myeloid progenitors, lysozyme-GFP differentiation, flow cytometry. calls only at 10 µM. 360,000 tested, 1% active. AID 624256;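 active = normalized GFP-positive differentiation at or above the plate's own cutoff, the solvent-only control mean plus 3 SD; inconclusive = no clear call, values can overlap the other calls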;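 also: cells exposed to compound for four days before flow analysis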
NadD inh: NadD (S. aureus) enzyme inhibition; AID 602399; purified NadD enzyme, colorimetric absorbance read-out; inhibition, % at 20 µM; 360,000 tested, 0.78% active; in the data active = inhibition above about 26%
HCV core dimer: HCV core protein dimerization inhibition; inhibition, % at 5 µM; 300,000 tested, 0.33% active; TR-FRET GST/Flag-core106 dimerization, 1536-well;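 active = inhibition above the mean of all tested compounds plus 3 SD, set per screening campaign, cut at about 45% in these data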
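System – GST-tagged and Flag-tagged HCV core protein residues 1-106 · Repeats – one well for each compound · Technique – TR-FRET 671 and 617 nm emission · Doses – one concentration, 5 µM, in 0.5% DMSO · Times – 4 h, 22.5 °C incubation · Also added – Eu donor and XL665 acceptor anti-tag antibodies · Measure – percent inhibition of core106 dimerization signal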
CTSL1 counter: cathepsin L1 inhibition, PFM18AAP counter-screen | inhibition, % at 5.96 µM | AID 1906 | 300,000 tested, 0.49% active | recombinant F. hepatica cathepsin L1, Z-Leu-Arg-MCA fluorescence;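 active = inhibition above the mean of all tested compounds plus 3 SD, set per screening campaign, cut at about 17% in these data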;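 also: 0% = plate median of test compound wells and 100% = 1 µM Z-Phe-Ala-diazomethylketone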
PP5 inh: blocks human protein phosphatase 5 activity; purified PP5c, OMFP substrate fluorescence; inhibition, % at 6.7 µM; 320,000 tested, 0.18% active; P53041;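 active = inhibition above the campaign's mean inhibition across all tested compounds plus 3 SD, cut at about 9.5% in these data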;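 also: 0% = DMSO only and 100% = 100 µM cantharidin control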
Target sequence (P53041 whole entry, looked up): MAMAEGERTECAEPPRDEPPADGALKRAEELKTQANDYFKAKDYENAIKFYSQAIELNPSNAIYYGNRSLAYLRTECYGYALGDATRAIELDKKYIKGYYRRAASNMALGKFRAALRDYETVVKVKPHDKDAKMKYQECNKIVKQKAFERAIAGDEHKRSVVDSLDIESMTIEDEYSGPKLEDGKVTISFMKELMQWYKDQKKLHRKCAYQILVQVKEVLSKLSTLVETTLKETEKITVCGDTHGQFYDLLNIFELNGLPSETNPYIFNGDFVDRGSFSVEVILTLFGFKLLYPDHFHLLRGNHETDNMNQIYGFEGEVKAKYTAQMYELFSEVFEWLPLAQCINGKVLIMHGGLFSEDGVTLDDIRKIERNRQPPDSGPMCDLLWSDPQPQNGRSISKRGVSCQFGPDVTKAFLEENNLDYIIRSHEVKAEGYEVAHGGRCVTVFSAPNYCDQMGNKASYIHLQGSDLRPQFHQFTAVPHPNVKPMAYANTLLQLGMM
PP1 inh: blocks human PP1-alpha phosphatase, a PP5 counter-screen; P62136; purified PP1alpha, OMFP fluorescence; inhibition, % at 6.7 µM; 320,000 tested, 0.9% active; AID 2235;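 active = inhibition above the mean inhibition of all tested compounds plus 3 SD, computed separately for each screening campaign, cut at about 15% in these data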
* hit, by the source's call; i = inactive; ? = inconclusive; / = not tested or not shown; + = active, no number; ! = not confirmed by another sample.

SMILES	Myeloid diff 2	NadD inh	HCV core dimer	CTSL1 counter	PP5 inh	PP1 inh
CC(C)[C@H](NC(=O)c1cccc(CN(Cc2ccccc2)C(=O)/C=C/c2ccccc2)c1)C(=O)O	i	2	-2	1	3	-3
CSc1ccc(CN(C)C(=O)CNC(=O)c2sc3ccccc3c2Cl)cc1	i	-11	12	0	2	-3
COc1ccc2[nH]c(C)c(CCN(Cc3cccs3)C(=S)Nc3cccc(F)c3)c2c1	+	16	11	-2	4	1
CCCCn1c(SCC(=O)c2ccc(OC)cc2OC)nc2cc(S(N)(=O)=O)ccc21	i	19	79*	-1	3	0
CC(C)[C@H](NC(=O)c1ccccc1)C(=O)OCC(=O)c1ccc(S(=O)(=O)N2CCCCC2)cc1	i	-3	8	35*	-2	-2
Cn1c(=O)c(C(=O)COC(=O)c2cc(-c3ccco3)nc3ccccc23)c(N)n(Cc2ccccc2)c1=O	/	/	9	-1	1	19*
N#CCCCc1cc2cc(F)ccc2cn1	i	-10	/	/	/	/
CCOC(=O)c1c(NC(=O)COC(=O)c2cnccn2)sc(C(=O)NC)c1C	/	-7	-2	-8	1	-6
CCN1CCc2c(C#N)c(N3CCOCC3)nc(N3CCOCC3)c2C1	i	-3	4	3	2	5
COc1cc(C2C(C#N)=C(C)NC3=C2C(=O)c2ccccc23)cc(OC)c1OC (centres undefined)	+	-2	-10	-1	2	-4
CCCCN1CCNC[C@@H]1Cc1ccc(O)cc1	+	1	-5	4	-2	-4
O=C1c2ccccc2-c2onc3c(N4CCN(CCO)CC4)cc(N4CCN(C(=O)c5ccco5)CC4)c1c23	+	24	-51	1	2	7
O=C1Nc2ccc(Br)cc2C12NNc1ccccc1O2 (centres undefined)	+	-1	-21	4	4	4
Cc1cccn2c(=O)c3cc(C(=O)NCc4ccco4)c(=N)n(CCc4ccccc4)c3nc12	i	16	37	-3	1	10
Cc1[nH]c(=O)nc(SCc2cccc(Cl)c2)c1C#N	i	-2	-4	4	1	1
O=C1c2ccccc2C(c2nnnn2-c2ccc3c(c2)OCCO3)N1Cc1ccccc1 (centres undefined)	i	-1	/	/	/	/
Cc1ccc(OCC(=O)Nc2ccc3c4c(cccc24)CC3)c(C)c1	+	-2	3	-1	1	-1
COc1ccccc1N1CCN(S(=O)(=O)CCNC(=O)Cc2ccc(F)cc2)CC1	i	-3	-1	1	1	-2
CC(=O)N(C)C1=C(O)c2ccccc2C(=O)C1=O	i	3	-4	0	0	-5
Cc1cccc(Nc2nc(-c3ccc(O)cc3O)cs2)n1	i	10	-8	7	4	0
Cc1cccc(NC(=O)CCc2nc3sc4c(c3c(=O)[nH]2)CCCC4)n1	i	-3	8	2	0	-7
Cc1ccc(-c2cc3c(nn2)-c2ccccc2C3=O)cc1	i	0	0	0	0	6
NS(=O)(=O)c1ccc(CNC(=O)CNC(=O)c2ccc(Br)o2)cc1	i	-3	-3	0	5	-1
N#Cc1c(NC(=O)/C=C/C(=O)O)sc2c1CCN(Cc1ccccc1)C2	i	14	69*	-2	2	12
O=C(CC(c1ccccc1)c1ccccc1O)NCc1ccccc1 (centres undefined)	i	-5	-1	18*	2	-1
SMILES	Myeloid diff 2	NadD inh	HCV core dimer	CTSL1 counter	PP5 inh	PP1 inh
Cc1ccc(S(=O)(=O)NC2=C(N3CCN(c4ccccc4F)CC3)C(=O)c3ccccc3C2=O)cc1	i	34*!	23	-1	2	-1
O=C(C[C@H]1C[C@H](C(=O)N2CCCCC2)[C@@]2(CCc3ccccc3)c3[nH]c4cc(-c5ccco5)ccc4c3CCN2C1=O)NCc1ccco1	i	51*	/	/	/	/
Cc1nnsc1NC(=O)OCc1ccc(C(F)(F)F)cc1	i	-3	-4	-2	2	17*
CC(C)Oc1ccc(C(=O)Nc2cc(S(=O)(=O)N3CCOCC3)ccc2N2CCOCC2)cc1	i	1	/	/	/	/
CCCCNC(=O)C1c2ccccc2OCC(=O)N1CC(F)(F)F (centres undefined)	i	1	/	/	/	/
COc1ccc(-c2cc(C(=O)N(C)CC(=O)Nc3cccc(F)c3)c3ccccc3n2)cc1OC	i	4	/	/	/	/
O=C(Nc1ccn(CCCNCc2cccc3ccccc23)c(=O)n1)OCc1ccccc1	i	12	/	/	/	/
COc1ccc(NC(=O)CSc2nnc(-c3ccccc3)n2N)cc1	i	5	-8	-2	0	-4
Cc1ccc([N+](=O)[O-])cc1S(=O)(=O)Nc1ccc(-c2ccc(N3CCOCC3)nn2)cc1	i	12	6	-1	1	-1
O=C1NC[C@H](c2ccccc2)OC(=O)[C@H](Cc2ccc(F)cc2)CC/C=C/C[C@@H]1CC(=O)N(CCO)Cc1ccccc1	+	-4	/	/	/	/
CC12CCC(=O)N1C(C(=O)NNC(=O)c1ccc(Br)cc1)CS2 (centres undefined)	i	-1	/	/	3	2
O=[N+]([O-])c1cc(F)cc(F)c1Nc1ccc(F)cc1	i	-6	/	/	/	/
O=C(c1cc(-c2ccc(O)cc2)on1)N1CCc2ccccc2C1	i	1	6	8	7	3
N#CCSc1ccccc1NC(=O)COc1ccc(-c2nnco2)cc1	+	-5	/	/	-1	-2
CC(=O)Nc1nn(C)c2nc3ccc(C)cc3cc12	i	1	-9	1	0	1
Cn1c(CNC(=O)CCNC(=O)c2cccc(Br)c2)cc(=O)n(C)c1=O	?	-2	-23	36*	5	-4
COc1ccc(C(=O)N[C@H](C(=O)NCc2ccco2)C(C)C)cc1	i	0	7	19*	-2	4
O=C(CCc1ccccc1)Nc1nnc(-c2ccc3c(c2)CCCC3)o1	i	12	21	2	-1	20*
O=C(c1ccc([N+](=O)[O-])o1)N1CCN(c2nc3c(Cl)cccc3s2)CC1	i	-3	4	-1	2	-3
Cc1ccccc1-c1cc(C(=O)Nc2sc(C)c(C)c2C(N)=O)c2ccccc2n1	i	20	44	1	3	3
CC1CC/C(=C\c2ccc3c(c2)OCO3)C(=O)/C1=C/c1ccc2c(c1)OCO2 (centres undefined)	i	-2	9	11	1	17*
O=C(Nc1cccc(Oc2c(F)c(F)c(F)c(F)c2F)c1)N1C[C@@H]2C[C@@H](C1)c1cccc(=O)n1C2	/	-2	-1	-1	1	1
O=C(NN=C1CCCC1)c1[nH]c2ccc(Br)cc2c1-c1ccccc1	/	/	11	1	3	-1
CC(NC(=O)/C(C#N)=C/c1ccco1)c1ccccc1 (centres undefined)	i	-2	0	36*	0	-2
CCOC(=O)c1cnn(-c2nc(SC)nc3sc4c(c23)CCC4)c1N	i	6	80*	-2	-1	5
CC(OC(=O)c1ccc(=O)n(Cc2ccccc2)n1)C(=O)Nc1cccc(Cl)c1 (centres undefined)	i	-8	5	17*	2	1
CC(Nc1ncnc2sccc12)c1ccccc1 (centres undefined)	/	2	-4	5	1	-3
CCc1ccc2nc(SCC(=O)N3CC(=O)Nc4ccccc43)c(C#N)cc2c1	+	15	14	-1	6	-1

Screening results as filed in PubChem.
